Source: ChEMBL document CHEMBL1158730, “Sesquiterpenoids from Pulicaria canariensis and their cytotoxic activities” (J Nat Prod, 2005)
Activity calls are given as the source filed them. The calls are words filed in the database; no cut-off is given here.

Experiments:
Assay type in all cases: functional, cell-based
HL-60 [1] = test: Cytotoxicity against human HL60 cells by MTT assay
Outline: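 HL-60 cells grown in suspension in RPMI-1640 with 10% heat-inactivated FBS, penicillin 100 units/mL and streptomycin 100 μg/mL, at 37 °C in humidified 95% air/5% CO2. Density kept below 1 × 10^6 cells/mL. Viability read by MTT; IC50 (μM) given as mean ± spread.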

HL-60 [2] = test: Induction of apoptosis in human HL60 cells assessed as accumulation […] at 30 uM after 12 hrs by flow cytometry
Outline: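 HL-60 cells incubated at 30 μM for 12 h. DNA content analysed by flow cytometry to follow the diploid-to-hypodiploid shift and the cell-cycle phase distribution.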

HL-60 [3] = test: Induction of apoptosis in human HL60 cells assessed as activation of caspase 3 after 12 hrs
Outline: (§1)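 HL-60 cells exposed to increasing concentrations for 12 h, then harvested. Cytosolic or total lysates assayed with colorimetric substrates, DEVD-pNA for caspase-3 and IETD-pNA for caspase-8. Activity expressed as x-fold over untreated control. A representative experiment run in duplicate.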

HL-60 [4] = test: Induction of apoptosis in human HL60 cells assessed as cleavage of PARP-1 after 12 hrs by Western blot analysis
Outline: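 HL-60 cells treated for 12 h at the indicated concentrations. Total lysates immunoblotted with a PARP-1 monoclonal antibody that detects the native 116 kDa and cleaved 85 kDa forms. Etoposide 10 μM served as positive control.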

HL-60 [5] = test: Induction of apoptosis in human HL60 cells assessed as nuclear chromatin condensation by Hoechst 33258 based fluorescent microscopy
Outline: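 HL-60 cells cultured 12 h without or with the indicated doses, then stained with Hoechst 33258. Condensed/fragmented chromatin scored by fluorescence microscopy as the percentage of apoptotic cells. Etoposide 10 μM as positive control. Points are the average (±SE) of triplicates from a representative experiment.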

HL-60 [6] = test: Induction of apoptosis in human HL60 cells assessed as activation of caspase 8 at after 12 hrs; outline: as §1

| SMILES | IC50 (HL-60 [1]) [µM] | also measured |
| --- | --- | --- |
| CC(=O)OC/C1=C/CC[C@@]2(C)O[C@@H]2[C@@H](OC(C)=O)[C@@H](C(C)C)[C@H](OC(C)=O)C1 | 298 | – |
| CC(=O)O[C@H]1[C@@H](C(C)C)[C@H](OC(C)=O)C[C@]2(C=O)O[C@@H]2CC[C@@]2(C)O[C@@H]12 [PULICANARAL B] | 264 | – |
| C=C1CC/C=C(/COC(C)=O)C[C@@H](OC(C)=O)[C@H](C(C)C)[C@H](OC(C)=O)C1=O [TRIACETOXY PULICANONE] | 20 | Activity (HL-60 [2]): Active; Activity (HL-60 [3]): Active; Activity (HL-60 [4]): Active; Activity (HL-60 [5]): Dose-dependent effect; Activity (HL-60 [6]): Active |
| CC(=O)O[C@@H]1/C=C(\C)CC[C@H]2O[C@@]2(C=O)C[C@@H](OC(C)=O)[C@@H]1C(C)C [PULICANARAL A] | 115 | – |
| C=C1CC[C@@H](C(C)C)[C@H]2[C@@H]1CC[C@@H]2C(=O)CO [PULIOPLOPANONE A] | 242 | – |
